Screens deposited in PubChem BioAssay by Johns Hopkins Ion Channel Center.
KCNK9 block – inhibitors of human KCNK9 two-pore domain potassium channel; Q9NPC2; HEK293 KCNK9, FluxOR thallium flux fluorescence; hits give low values; B-score at 10 µM; actives 1.2% (n = 310,000);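 active = ratio B-score over 3 SD below the library mean, with starting fluorescence within 5 SD of its mean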;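 also: negative B-score means less thallium flux so channel inhibition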
Kir21 block – blocks the mouse Kir2.1 inward-rectifier potassium channel; actives 0.85% (n = 310,000); B-score at 10 µM; P35561; HEK293-Kir2.1, FluxOR thallium flux fluorescence; hits give low values;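 active = fluorescence ratio B-score at or below minus 3 SD of library scores, with starting-brightness B-score within 2 SD, cut at about -4.2 in these data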;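 also: channel flux triggered by added potassium and thallium sulfate stimulus; B-score of peak minus minimum fluorescence over baseline after thallium stimulus; more negative B-score means stronger Kir2.1 block with less thallium influx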
hERG rescue – shields human hERG channel from block by proarrhythmic agents. actives 0.51% (n = 310,000). activation (rescue from dofetilide block), less the hit threshold, % at 10 µM. CHO-hERG, FluxOR thallium flux, dofetilide IC70 present. AID 1511. Q12809;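 active = activation above the mean of controls blocked by dofetilide plus 5 SD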;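 also: thallium influx through hERG after potassium depolarization seen as dye fluorescence rise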
Target sequence (Q12809 whole entry, looked up): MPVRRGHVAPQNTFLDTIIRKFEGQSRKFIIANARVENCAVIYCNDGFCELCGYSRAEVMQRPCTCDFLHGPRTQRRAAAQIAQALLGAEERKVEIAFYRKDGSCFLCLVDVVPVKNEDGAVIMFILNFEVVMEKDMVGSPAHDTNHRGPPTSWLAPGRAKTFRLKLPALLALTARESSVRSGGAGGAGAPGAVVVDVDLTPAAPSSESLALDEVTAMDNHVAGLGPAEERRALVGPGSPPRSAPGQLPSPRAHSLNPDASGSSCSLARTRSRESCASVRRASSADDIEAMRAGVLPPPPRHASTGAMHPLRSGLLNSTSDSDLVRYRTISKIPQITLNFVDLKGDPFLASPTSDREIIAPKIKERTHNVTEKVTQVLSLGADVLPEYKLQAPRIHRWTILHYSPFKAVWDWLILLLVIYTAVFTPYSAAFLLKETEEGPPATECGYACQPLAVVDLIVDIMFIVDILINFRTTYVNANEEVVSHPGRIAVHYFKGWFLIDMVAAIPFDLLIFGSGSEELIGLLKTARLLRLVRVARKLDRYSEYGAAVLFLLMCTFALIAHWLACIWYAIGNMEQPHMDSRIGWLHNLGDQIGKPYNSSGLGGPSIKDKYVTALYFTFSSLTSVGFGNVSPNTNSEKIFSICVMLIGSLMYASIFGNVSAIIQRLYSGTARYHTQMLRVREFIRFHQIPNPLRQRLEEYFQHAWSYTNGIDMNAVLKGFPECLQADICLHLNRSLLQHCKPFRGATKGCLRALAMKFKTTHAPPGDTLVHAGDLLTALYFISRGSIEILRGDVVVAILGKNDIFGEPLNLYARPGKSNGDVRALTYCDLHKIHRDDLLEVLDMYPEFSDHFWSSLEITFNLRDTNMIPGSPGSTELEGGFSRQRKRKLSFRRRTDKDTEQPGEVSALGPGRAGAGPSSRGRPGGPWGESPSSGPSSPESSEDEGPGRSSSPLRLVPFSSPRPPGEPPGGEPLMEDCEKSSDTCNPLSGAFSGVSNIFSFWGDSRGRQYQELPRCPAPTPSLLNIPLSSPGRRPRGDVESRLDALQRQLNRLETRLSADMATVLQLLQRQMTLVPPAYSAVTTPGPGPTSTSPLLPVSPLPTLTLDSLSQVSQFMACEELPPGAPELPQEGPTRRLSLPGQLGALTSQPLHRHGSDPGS
KCNQ1 inh – human KCNQ1 channel inhibition; P51787; CHO-K1 KCNQ1, FluxOR thallium flux fluorescence; hits give high values; B-score at 10 µM; actives 1.3% (n = 310,000); AID 2642;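 active = compounds whose thallium flux B-score, printed positive for inhibition, exceeds three library SD while starting fluorescence stays within three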;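 also: channel opened by potassium depolarization with thallium stimulus after 20 min compound exposure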
KCNQ1 act – potentiators or activators of human KCNQ1 potassium channel; CHO-K1 KCNQ1, thallium flux FluxOR fluorescence; hits give high values; B-score at 10 µM; actives 0.35% (n = 310,000); AID 2648;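 active = fluorescence ratio B-score, a plate-corrected score, at least three library SD, with initial intensity B-score within 5 SD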
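System: CHO-K1 cells stably expressing KCNQ1 / Medium: assay buffer for compound exposure, DMSO matched across wells / Reagent: thallium- and potassium-containing depolarizing buffer / Compound: one concentration, matched DMSO / Incubation: 20 min compound pretreatment at room temperature / Measured by: kinetic FluxOR fluorescence, 10 s baseline plus 110 s post-stimulus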
KCNK3 block – human KCNK3 channel inhibition, primary screen; O14649; CHO-KCNK3 thallium flux, FluxOR fluorescence; hits give low values; B-score at 10 µM; actives 0.84% (n = 340,000);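 active = B-score under library mean minus 4 SD, starting fluorescence ratio at most library mean plus 5 SD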;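 also: more negative B-score means stronger inhibition of thallium flux through KCNK3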
KCNK9 block conf – confirmation of human KCNK9 potassium channel inhibitors; shares compounds with KCNK9 block; HEK293 KCNK9 cells, FluxOR thallium flux fluorescence; inhibition, % at 10 µM; actives 43% (n = 4,900);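 active = thallium signal inhibited by more than 5 SD of the compound-free buffer control wells, on both duplicate plates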;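 also: 0% = assay buffer control wells without compound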
Kir21 sel – tests whether KCNK9 modulators also affect mouse Kir2.1; shares compounds with KCNK9 block; Kir2.1 cells, FluxOR thallium flux fluorescence; inhibition, % at 10 µM; actives 4% (n = 4,900); AID 492993;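 active = thallium signal drop more than 5 SD beyond the mean of the no-compound control wells, seen in both duplicate plates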;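 also: signal is fluorescence rise after thallium addition divided by baseline fluorescence; plate controls were assay buffer only for no effect and full block by chlorpromazine control for full effect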
KCNK9 uninduced – non-induced cell nonspecific activity of KCNK9 modulators | shares compounds with KCNK9 block | non-induced KCNK9-HEK293, FluxOR thallium flux | inhibition, % at 10 µM | actives 40% (n = 4,900);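 active = thallium signal drop beyond 5 SD of the untreated control mean, on both duplicate plates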;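 also: plate controls were buffer only IC0 wells for no effect and SID17386958 at its maximal inhibitory level for full effect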
Starred values were filed as active, the others as inactive; i = inactive; . = no result given. The list is not random: actives were taken first. Their share in the collection is about 3.7%.

SMILES	KCNK9 block	Kir21 block	hERG rescue	KCNQ1 inh	KCNQ1 act	KCNK3 block	KCNK9 block conf	Kir21 sel	KCNK9 uninduced
CCS(=O)(=O)N1CCN(c2ncnc3sc(C)c(C)c23)CC1	i	0.93	-2	i	i	i	.	.	.
CN1/C(=C\C(=S)NC(=O)c2cccc(Br)c2)C(C)(C)c2ccccc21	i	0.99	-4	i	i	i	.	.	.
O=C1CC(C(=O)N2CCCc3ccccc32)CN1c1ccc(Cl)cc1 (stereo unspecified)	i	-0.08	-9	i	i	i	.	.	.
O=C(CCS(=O)(=O)Cc1ccccc1)Nc1ncc([N+](=O)[O-])s1	i	-1.3	-5	i	i	i	.	.	.
COc1ccc(C)cc1NC(=O)CN(Cc1nnc(-c2ccc(Cl)cc2)o1)C1CCCC1	-12*	2.2	-18	i	i	i	36%*	i	32%*
COc1ccc(-c2noc(CN3CCC(Cc4ccccc4)CC3)n2)cc1	i	0.63	-10	i	i	i	i	i	i
COc1cccc(N=Nc2ccc(O)c3ncccc23)c1	i	-0.46	16*	i	i	i	i	i	i
CC(=O)NCc1ccc(C(=O)CSc2nnc(C3CC3)n2C2CC2)cc1	.	.	.	.	.	i	.	.	.
Cc1ccc(C(c2nnnn2C2CCCC2)N2c3ccccc3CC2C)cc1 (stereo unspecified)	-11*	-0.1	-14	7*	i	i	70%*	i	50%*
Clc1cccc(CSc2nccn2-c2ccccc2)c1	i	-7.8*	-14	i	i	i	i	i	i
O=C(C1CCCN(S(=O)(=O)c2cccc3nsnc23)C1)N1CCc2ccccc21 (stereo unspecified)	i	0.03	-8	i	i	i	i	i	i
CCOC(=O)c1c(NC(=O)CCc2ccc(CC)o2)sc(C)c1C	i	0.1	-19	i	i	i	i	i	24%*
CC(C)c1ccccc1NC(=O)c1ccc2ncsc2c1	i	1.6	-6	i	i	i	.	.	.
COc1ccc(-c2cc(C(F)(F)F)n3ncc(C(=O)N(C)Cc4ccccc4)c3n2)cc1	i	0.51	-15	i	i	i	i	i	i
COc1ccc(C(=O)N(Cc2ccccc2)c2cccc(C)c2)cc1	i	-1.5	-11	i	i	i	.	.	.
CN1CCN(CC(O)COC(c2ccccc2)c2ccccc2)CC1 (stereo unspecified)	i	-0.28	-7	i	i	i	.	.	.
O=C(COc1ccc(Cl)cc1)OCC(=O)c1ccc[nH]1	.	.	.	.	.	i	.	.	.
CCC1CCCCN1CCCNC(=O)c1ccc(CS(=O)(=O)c2ccc(Br)cc2)o1 (stereo unspecified)	i	-0.99	-3	i	i	i	.	.	.
COc1ccc(CCNC(=O)c2c([S-])n(-c3ccc(C)cc3)c3cccc[n+]23)cc1	i	0.18	-24	i	i	i	i	i	i
Cc1ccc(S(=O)(=O)N2CCCCC2)cc1C(=O)N(CCc1ccccc1)Cc1ccccc1	-16*	1.4	-14	i	i	i	79%*	i	43%*
Cc1cc([N+](=O)[O-])nn1CCCC(=O)Nc1cc(Oc2ccc(F)cc2)cc([N+](=O)[O-])c1	i	1.7	-5	i	i	i	.	.	.
S=c1[nH]nc(COc2ccc(Cl)cc2)n1Cc1ccco1	i	-0.62	-6	i	i	i	.	.	.
O=S(=O)(Nc1ccc(Cl)cn1)c1ccc(F)cc1	i	0.35	-8	i	i	i	.	.	.
Cc1cccc(NCc2ccc(O)c3ncccc23)c1C	i	0.55	-10	i	i	i	.	.	.
Cc1ccc2sc(NNC(=O)c3cc(=O)c4ccccc4o3)nc2c1C	i	-0.55	-21	i	i	i	i	i	i
SMILES	KCNK9 block	Kir21 block	hERG rescue	KCNQ1 inh	KCNQ1 act	KCNK3 block	KCNK9 block conf	Kir21 sel	KCNK9 uninduced
CN(C(=S)Nc1ccc(Oc2ccccc2)cc1)C1CCCCC1	i	0.15	-7	i	i	i	i	i	i
CC(=O)N(Cc1ccccc1)c1nc(-c2ccccc2)cs1	i	-0.92	-12	i	i	i	.	.	.
O=[N+]([O-])c1ccc2nc(NS(=O)(=O)c3ccc(F)cc3)sc2c1	i	0.73	-1	i	i	i	.	.	.
COc1ccc(NC(=O)CN2CCN(c3ccc(C)cc3C)CC2)cc1	i	-0.38	-1	i	i	i	i	i	i
Cc1ccc(/C=N/N2CCN(Cc3ccccc3)CC2)cc1	i	-0.41	-5	i	i	i	.	.	.
CCOc1ccc(NC(=S)NC(=O)c2c(Cl)cnn2CC)c([N+](=O)[O-])c1	i	0.53	-1	i	i	i	.	.	.
O=C(CSc1nccc(-c2cccs2)n1)Nc1cccc(Cl)c1	i	-0.62	-5	i	i	i	.	.	.
O=C(Nc1cccnc1)c1c(F)c(F)c(F)c(F)c1F	i	2.1	-2	i	i	i	.	.	.
N#Cc1ccc(-c2ccc3c(c2)OCO3)nc1SCC(=O)OCc1ccccc1	-10*	0.5	-8	i	i	i	i	i	27%*
COC(=O)Cc1ccc(NC(=S)NNC(=O)c2ccccc2Br)cc1	i	1.2	-1	i	i	i	.	.	.
CC1CCCN(CCCOc2ccc(Br)cc2Cl)C1 (stereo unspecified)	i	-0.79	-19	i	i	i	.	.	.
CCOc1ccccc1C1c2[nH]c3ccccc3c2C[C@H]2C(=O)N(C3CCN(Cc4ccccc4)CC3)CC(=O)N12 (stereo partly specified)	i	1.1	-14	i	i	i	i	i	i
